Laboratory results from ChEMBL document CHEMBL3259675, “Novel N-substituted sophoridinol derivatives as anticancer agents” (Eur J Med Chem, 2014).

System: HepG2
Assay: Antiproliferative activity against human HepG2 cells assessed as growth inhibition at 10 ug/ml after 48 hrs by MTT assay
Assay type: functional
Settings: HepG2, 48 h
Summary of the method: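 Cell lines from ATCC, grown in MEM-EBSS with 10% FBS and 1% penicillin-streptomycin at 37 °C, 5% CO2. Seeded at 4000 cells/well, left 24 h, then exposed to a concentration series for 48 h. Growth read by MTT. Percent inhibition was computed at each concentration and IC50 derived from it. Triplicate determinations, reported as mean SD.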

Row | Structure (SMILES) | inhibition at 10 µg/mL [%]
1 | OCCCC[C@@H]1[C@H]2CCCN3CCC[C@@H](CN1Cc1ccccc1)[C@@H]23 | 31
2 | COCCCC[C@@H]1[C@H]2CCCN3CCC[C@H](CN1Cc1ccccc1)[C@@H]23 | 4.4
3 | COC(=O)CCC[C@H]1NC[C@H]2CCCN3CCC[C@H]1[C@H]23 | 33.4
4 | CCCN1C[C@H]2CCCN3CCC[C@@H]([C@H]23)[C@H]1CCCC(=O)OC | 24.9
5 | COC(=O)CCC[C@@H]1[C@H]2CCCN3CCC[C@H](CN1CC(C)C)[C@@H]23 | 26.8
6 | COC(=O)CCC[C@@H]1[C@H]2CCCN3CCC[C@H](CN1Cc1ccccc1F)[C@@H]23 | 60.8
7 | COC(=O)CCC[C@@H]1[C@H]2CCCN3CCC[C@H](CN1Cc1cccc(F)c1)[C@@H]23 | 81.8
8 | COC(=O)CCC[C@@H]1[C@H]2CCCN3CCC[C@H](CN1Cc1ccc(F)cc1)[C@@H]23 | 73.1
9 | COC(=O)CCC[C@@H]1[C@H]2CCCN3CCC[C@H](CN1Cc1cccc(Cl)c1)[C@@H]23 | 84.9
10 | COC(=O)CCC[C@@H]1[C@H]2CCCN3CCC[C@H](CN1Cc1ccc(Br)cc1)[C@@H]23 | 89.6
11 | COC(=O)CCC[C@@H]1[C@H]2CCCN3CCC[C@H](CN1Cc1ccncc1)[C@@H]23 | 29.9
12 | COC(=O)CCC[C@@H]1[C@H]2CCCN3CCC[C@H](CN1Cc1ccco1)[C@@H]23 | 16.6
13 | CCCN1C[C@H]2CCCN3CCC[C@@H]([C@H]23)[C@H]1CCCC(=O)O | 25.3
14 | CC(C)CN1C[C@H]2CCCN3CCC[C@@H]([C@H]23)[C@H]1CCCC(=O)O | 10.7
15 | O=C(O)CCC[C@@H]1[C@H]2CCCN3CCC[C@H](CN1Cc1ccccc1)[C@@H]23 | 1.5
16 | O=C(O)CCC[C@@H]1[C@H]2CCCN3CCC[C@H](CN1Cc1ccccc1F)[C@@H]23 | 1.6
17 | O=C(O)CCC[C@@H]1[C@H]2CCCN3CCC[C@H](CN1Cc1cccc(F)c1)[C@@H]23 | 25.2
18 | O=C(O)CCC[C@@H]1[C@H]2CCCN3CCC[C@H](CN1Cc1ccc(F)cc1)[C@@H]23 | 2
19 | O=C(O)CCC[C@@H]1[C@H]2CCCN3CCC[C@H](CN1Cc1cccc(Cl)c1)[C@@H]23 | 22.8
20 | O=C(O)CCC[C@@H]1[C@H]2CCCN3CCC[C@H](CN1Cc1ccc(Cl)cc1)[C@@H]23 | 3.5
21 | O=C(O)CCC[C@@H]1[C@H]2CCCN3CCC[C@H](CN1Cc1ccc(Br)cc1)[C@@H]23 | 24.9
22 | O=C(O)CCC[C@@H]1[C@H]2CCCN3CCC[C@H](CN1Cc1ccncc1)[C@@H]23 | 22.3
23 | NC(=O)CCC[C@@H]1[C@H]2CCCN3CCC[C@H](CN1Cc1ccc(Cl)cc1)[C@@H]23 | 1.7
24 | CCCN1C[C@H]2CCCN3CCC[C@@H]([C@H]23)[C@H]1CCCCO | 0.9
